Experimental findings from ChEMBL document CHEMBL3758077, “Discovery of New Acid Ceramidase-Targeted Acyclic 5-Alkynyl and 5-Heteroaryl Uracil Nucleosides” (ACS Med Chem Lett, 2015) are described below.

In one assay the test system is BJ. Put plainly: Antiproliferative activity against human BJ cells after 72 hrs by MTT assay. Type of assay: cell-based. Summed up:
(§1)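 Cells grown in vitro with test agent; growth inhibition read by MTT assay; IC50 taken as concentration inhibiting tumor cell proliferation by 50%.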
For orientation: Formazan colour is commonly taken as a measure of viable cells.

Assay [1] deals with MCF7. Kind of assay: Antiproliferative activity against human MCF7 cells after 72 hrs by MTT assay. The class given is functional, cell-based. The note with it: MCF7, 72 h. Summed up:
as §1

Assay [2] in a line: Antiproliferative activity against human SW620 cells after 72 hrs by MTT assay. The class given is functional, cell-based. The note with it: SW-620, 72 h. Summed up: as §1
The next assay concerns HeLa. Put plainly: Antiproliferative activity against human HeLa cells after 72 hrs by MTT assay. Type of assay: functional, cell-based. Summed up: as §1
The test system of assay [3] is MCF7. Put plainly: Downregulation of ASAH1 expression in human MCF7 cells at IC50 after 24 hrs by western blot analysis. The class given is functional, cell-based.
Assay [4] has as its system MCF7. Kind of assay: Induction of apoptosis in human MCF7 cells assessed as necrotic cells at IC50 after 24 hrs by annexinV/propidium iodide staining based fluorescence analysis (reference value: 9.4 %). The class given is functional.
The subject of assay [5] is MCF7. Kind of assay: Induction of apoptosis in human MCF7 cells assessed as late apoptotic cells at IC50 after 24 hrs by annexinV/propidium iodide staining based fluorescence analysis (reference value: 7.5 %). Type of assay: functional.
Assay [6] concerns MCF7. Put plainly: Induction of apoptosis in human MCF7 cells assessed as early apoptotic cells at IC50 after 24 hrs by annexinV/propidium iodide staining based fluorescence analysis (reference value: 8.7 %). The class given is functional.
In assay [7] the test system is MCF7. Put plainly: Induction of apoptosis in human MCF7 cells assessed as necrotic cells at IC50 after 48 hrs by annexinV/propidium iodide staining based fluorescence analysis (reference value: 25.4 %). Type of assay: functional.
Assay [8] concerns MCF7. Kind of assay: Induction of apoptosis in human MCF7 cells assessed as late apoptotic cells at IC50 after 48 hrs by annexinV/propidium iodide staining based fluorescence analysis (reference value: 27.7 %). The class given is functional.
The subject of assay [9] is MCF7. Kind of assay: Induction of apoptosis in human MCF7 cells assessed as early apoptotic cells at IC50 after 48 hrs by annexinV/propidium iodide staining based fluorescence analysis (reference value: 36.1 %). Type of assay: functional.
Assay [10] deals with T1, 17-beta-hydroxysteroid dehydrogenase type 1 (Homo sapiens) (UniProt P14061).
T1 sequence (whole entry): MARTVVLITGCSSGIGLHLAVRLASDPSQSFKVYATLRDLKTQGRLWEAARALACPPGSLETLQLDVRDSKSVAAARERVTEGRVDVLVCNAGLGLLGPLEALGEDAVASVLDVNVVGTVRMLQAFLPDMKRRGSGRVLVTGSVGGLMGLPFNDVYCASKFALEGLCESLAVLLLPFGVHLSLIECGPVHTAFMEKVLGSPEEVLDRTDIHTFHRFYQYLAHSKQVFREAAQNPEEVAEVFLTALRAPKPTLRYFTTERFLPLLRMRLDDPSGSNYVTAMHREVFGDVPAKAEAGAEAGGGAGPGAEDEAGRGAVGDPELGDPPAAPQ
Put plainly: Inhibition of 17beta-HSD1 in human MCF7 cells at IC50 after 24 hrs by ELISA. Type of assay: cell-based. A general note: In an ELISA, binding on a coated surface is turned into a signal by an enzyme label.

Assay [11] concerns the target T1, 17-beta-hydroxysteroid dehydrogenase type 1 (Homo sapiens). Put plainly: Inhibition of 17beta-HSD1 in human MCF7 cells at 5XIC50 after 24 hrs by ELISA. The class given is cell-based.
Assay [12] deals with MCF7. Put plainly: Effect on SK1 expression in human MCF7 cells at IC50 after 24 hrs by western blot analysis. The class given is functional, cell-based. In general terms: In western blotting, separated proteins are transferred to a membrane and probed.

The source made the active and inactive calls. The calls are words filed in the database; no cut-off is given here. Some results are limits rather than exact numbers.

As to `CCCCCCCCC#Cc1cn(CCC(COC(C)=O)COC(C)=O)c(=O)n(C(=O)c2ccccc2)c1=O`, the IC50 (usually the concentration that gives 50% inhibition) was over 100 µM with BJ, 28.9 µM with MCF7 [1], 65.8 µM in [2] and 32.4 µM in the assay with HeLa.

For the compound `CCCCCC#Cc1cn(CCC(COC(C)=O)COC(C)=O)c(=O)n(C(=O)c2ccccc2)c1=O`, the concentration for half-maximal inhibition (IC50) with MCF7 [1] was 62.2 µM; in assay [2] it was 40.7 µM; in the assay on HeLa, 53.7 µM.

On to `CC(=O)OCC(CCn1cc(C#CCc2ccccc2)c(=O)n(C(=O)c2ccccc2)c1=O)COC(C)=O`, for which the IC50 worked out at 26.8 µM with MCF7 [1], 36.4 µM in assay [2] and 29.9 µM with HeLa.

In the case of `CC(=O)OCC(CCn1cc(C#Cc2cc(F)cc(F)c2)c(=O)n(C(=O)c2ccccc2)c1=O)COC(C)=O`, the IC50 with BJ is 46.6 µM; in the assay with MCF7 [1], 28.9 µM; in assay [2], over 100 µM; in the assay with HeLa, 64.5 µM.

As to `CCCCCC#Cc1cn(CCC(CO)CO)c(=O)[nH]c1=O`, the concentration for half-maximal inhibition (IC50) is 37.8 µM in the assay with MCF7 [1], over 100 µM in assay [2] and 76.3 µM with HeLa.

Consider `O=c1[nH]c(=O)n(CCC(CO)CO)cc1-c1ccco1`, for which the half-inhibitory concentration (IC50) in the assay on BJ was 0.5 µM; in the assay with MCF7 [1], under 0.01 µM; in [2], over 100 µM; in the assay with HeLa, over 100 µM. Besides, the inhibition entry (in the assay on MCF7 [3]; in [10]; in assay [11]) was “inactive” in each case. The Activity stood at 34% in the assay with MCF7 [4]; 19.7% in the assay with MCF7 [5]; 20.4% in the assay with MCF7 [6]; 28.7% with MCF7 [7]; 18% in the assay with MCF7 [8]; 39.3% with MCF7 [9]. Besides, in the assay with MCF7 [12], the outcome was inactive.

Take `CCCCCc1ccc(C#Cc2cn(CCC(CO)CO)c(=O)[nH]c2=O)cc1`: the IC50 was 26.8 µM in the assay on MCF7 [1], over 100 µM in assay [2] and 48.2 µM with HeLa.

As to `CC(=O)OCC(CCn1cc(C#CC2CC2)c(=O)n(C(=O)c2ccccc2)c1=O)COC(C)=O`, the IC50 in the assay on BJ is 0.3 µM; in the assay with MCF7 [1] it was 0.1 µM; in [2], over 100 µM; in the assay with HeLa, over 100 µM. Further, the inhibition entry in the assay on MCF7 [3] is “Active”. For the same compound, the Activity came to 34.1% with MCF7 [4]; 36.6% in the assay with MCF7 [5]; 10.9% in the assay with MCF7 [6]; 31.6% with MCF7 [7]; 24.4% in the assay with MCF7 [8]; 20.9% in the assay on MCF7 [9]. Also, in the assay on MCF7 [12], the result was inactive.

As for `CCCCCc1ccc(C#Cc2cn(CCC(COC(C)=O)COC(C)=O)c(=O)n(C(=O)c3ccccc3)c2=O)cc1`, the IC50 was 17.6 µM with BJ, 0.1 µM with MCF7 [1], over 100 µM in [2] and 79.1 µM with HeLa. The inhibition result with MCF7 [3] was “Active”. For the same compound, the Activity in the assay with MCF7 [4] amounted to 34.6%; in the assay on MCF7 [5], 28.3%; in the assay with MCF7 [6], 41.7%; in the assay with MCF7 [7] it was 37.9%; in the assay with MCF7 [8], 24.1%; in the assay with MCF7 [9] it was 28.2%. Further, in the assay on MCF7 [12], the outcome was inactive.

Take `CC(C)(C)C#Cc1cn(CCC(CO)CO)c(=O)[nH]c1=O`: the IC50 in the assay on BJ was 58.2 µM; in the assay on MCF7 [1] it was 95.9 µM; in assay [2], over 100 µM; in the assay on HeLa it was over 100 µM.

For `O=c1[nH]cc(F)c(=O)[nH]1` [FLUOROURACIL], the IC50 in the assay on MCF7 [1] was 0.09 µM; in assay [2], 0.79 µM; with HeLa, over 100 µM.

As for `O=c1[nH]c(=O)n(CCC(CO)CO)cc1C#Cc1cc(F)cc(F)c1`, the IC50 with BJ is over 100 µM; in the assay on MCF7 [1] it was 63.1 µM; in assay [2] it was over 100 µM; in the assay with HeLa it was 31.2 µM.

As for `CC(=O)OCC(CCn1cc(C#CC(C)(C)C)c(=O)n(C(=O)c2ccccc2)c1=O)COC(C)=O`, the IC50 in the assay on BJ was 36.9 µM; in the assay with MCF7 [1] it was 67.1 µM; in [2] it was over 100 µM; in the assay on HeLa it was 71.5 µM.

Turning to `O=c1[nH]c(=O)n(CCC(CO)CO)cc1C#CC1CC1`, the IC50 (in the assay on MCF7 [1]; in [2]; in the assay with HeLa) was over 100 µM in each case.

Turning to `O=c1[nH]c(=O)n(CCC(CO)CO)cc1C#Cc1ccc(Br)cc1`, the IC50 is over 100 µM in the assay on BJ, 46 µM with MCF7 [1], over 100 µM in assay [2] and 67.7 µM in the assay with HeLa.

As for `CC(=O)OCC(CCn1cc(C#CCCCCl)c(=O)n(C(=O)c2ccccc2)c1=O)COC(C)=O`, the IC50 in the assay with MCF7 [1] is 21 µM; in assay [2] it was over 100 µM; in the assay with HeLa it was 52.8 µM.

Turning to `CC(=O)OCC(CCn1cc(C#Cc2ccc(Br)cc2)c(=O)n(C(=O)c2ccccc2)c1=O)COC(C)=O`, the IC50 was 37.6 µM with BJ, 28.9 µM with MCF7 [1], over 100 µM in assay [2] and 47.2 µM with HeLa.

Regarding `O=c1[nH]c(=O)n(CCC(CO)CO)cc1C#CCCCCl`, the IC50 in the assay with MCF7 [1] is 35.2 µM; in assay [2], over 100 µM; with HeLa, over 100 µM.

Turning to `O=c1[nH]c(=O)n(CCC(CO)CO)cc1-c1cccs1`, the IC50 was 6 µM in the assay with MCF7 [1], over 100 µM in [2] and 7.8 µM with HeLa. The inhibition entry with MCF7 [3] was “inactive”. The Activity in the assay with MCF7 [4] turned out to be 26.2%; with MCF7 [5] it was 33.6%; with MCF7 [6], 32.8%; with MCF7 [7], 13.1%; with MCF7 [8], 22.9%; with MCF7 [9], 54.9%. Besides, the inhibition entry in assay [10] and in assay [11] was “Active” each time. Also, the outcome in the assay with MCF7 [12] was inactive.

Consider `O=c1[nH]c(=O)n(CCC(CO)CO)cc1C#CCc1ccccc1`, for which the IC50 is over 100 µM with BJ, over 100 µM with MCF7 [1], 72.4 µM in assay [2] and 63.8 µM with HeLa.

Regarding `CCCCCCCCC#Cc1cn(CCC(CO)CO)c(=O)[nH]c1=O`, the IC50 in the assay on MCF7 [1] is 40.3 µM; in assay [2], over 100 µM; with HeLa, 58.9 µM.
